From ChEMBL document CHEMBL3774372, “Design, physico-chemical properties and biological evaluation of some new N-[(phenoxy)alkyl]- and N-{2-[2-(phenoxy)ethoxy]ethyl}aminoalkanols as anticonvulsant agents” (Bioorg Med Chem, 2016) come the findings set out here.

A word on the inhibition: it is the drop in the measured response relative to a control, in per cent. For orientation: Tmax means the time from dosing to the highest level. As a reminder, the MRT is a mean duration of stay, worked out from the concentration-time curve. As a reminder, the ED50 is the midpoint of the dose-response relation.

Calls of active or inactive are those of the source. The rule behind the calls is not given here.

For series [1], the system named is Rattus norvegicus. Nature of the series: Anticonvulsant activity in pilocarpine-induced status epilepticus Sprague-Dawley rat model at 30 mg/kg, ip after […] during post stage 3 seizure. It counts as functional, organism-based.
The target of series [2] is Neuropeptide Y receptor type 2 (Homo sapiens) (UniProt P49146). Nature of the series: Displacement of [125I]peptide YY from neuropeptide Y2 receptor in human KAN-TS cells at 10^-5 M. It counts as cell-based. The essentials:
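Radioligand binding screen run at a single test concentration of 10^-5 M. Each target used its stated receptor source (human recombinant CHO or HEK-293 cells, endogenous cell lines, or rat tissue membranes) with the listed radioligand.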

Series [3] relates to Rattus norvegicus. Nature of the series: Anticonvulsant activity in rat assessed as protection against maximal electric shock-induced seizures at 30 mg/kg, ip measured after […]. It counts as functional, organism-based.
In series [4] the test system is Rattus norvegicus. Briefly: Anticonvulsant activity in rat assessed as protection against maximal electric shock-induced seizures at 30 mg/kg, po measured after 2 hrs. It counts as functional, organism-based. The essentials:
(§1)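 Rats dosed ip or orally as 0.5% methylcellulose suspension; maximal electroshock at listed time. Protection = abolition of hindlimb tonic extension; 4 rats per group, scored protected/tested.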

The test system of series [5] is Rattus norvegicus. Nature of the series: Anticonvulsant activity in rat assessed as protection against maximal electric shock-induced seizures at 30 mg/kg, po measured after 0.5 hrs. The format is functional, organism-based. The essentials:
as §1

Series [6] has as its system Mus musculus. Briefly: Tmax in CD1 mouse plasma at 12.92 mg/kg, ig measured up to 240 mins by LC/ESI-MS/MS analysis. The format is ADME, organism-based. As to conditions: in vivo, po, 4 h.
The nature of series [7]: MRT in CD1 mouse plasma at 1 mg/kg, iv measured up to 240 mins by LC/ESI-MS/MS analysis. The format is ADME, organism-based.
Series [8] relates to Vibrio harveyi. Nature of the series: Antimutagenic activity against Vibrio harveyi BB7XM assessed as inhibition of NQNO-induced mutagenicity after 48 hrs. It counts as functional. In short, it runs like this:
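V. harveyi cultures grown exponentially to A600 0.1 at 30 °C, exposed to test compound for 15 min, then to NQNO, and grown on to A600 0.3–0.4. 5 × 10⁶ cells plated on BOSS agar with neomycin (100, final). Neomycin-resistant colonies counted after 48 h at 30 °C. Result given as % inhibition of NQNO mutagenicity; three independent repeats.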

For series [9], the system named is Mus musculus. Nature of the series: Neurotoxicity in mouse at 100 mg/kg, ip after 0.5 hrs by rotarod test. The format is toxicity, organism-based. As to conditions: in vivo. In short, it runs like this: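 Mice were dosed ip with compound suspended in 0.5% methylcellulose. Rotarod: a 1 in. knurled rod turning at 6 rpm. Neurotoxicity was scored as failure to stay on the rod for at least 1 min in each of three trials. Results are given as the number of animals affected out of the number tested.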

In series [10] the test system is Mus musculus. Briefly: Anticonvulsant activity in ip dosed mouse assessed as protection against subcutaneous pentylenetetrazol-induced seizures measured after […]. It counts as functional.
The nature of series [11]: Ratio of drug level in brain to plasma in CD1 mouse at 12.92 mg/kg, ip administered as single dose measured after 240 mins by LC/ESI-MS/MS analysis. The format is ADME, organism-based. Particulars: brain and plasma, read-out: BPR.
Series [12] deals with Rattus norvegicus. Briefly: Toxicity in pilocarpine-induced status epilepticus Sprague-Dawley rat assessed as death at 400 mg/kg, ip. The format is organism-based. As to conditions: in vivo. In short, it runs like this:
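Pilocarpine 50 mg/kg ip given to male Sprague-Dawley rats (150–180 g). At the first stage 3–5 seizure (Racine scale), compound was given ip to groups of 8. Deaths and protection were recorded at 0.25–4 h; weight change was measured 24 h after the first stage 3 seizure.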

For series [13], the target named is hERG (KCNH2) (Homo sapiens, UniProt Q12809). Nature of the series: Displacement of [3H]astemizole from human recombinant ERG expressed in HEK293 cells at 10^-4 M. It counts as cell-based. As to conditions: HEK293 cells that express human recombinant ERG, probe [3H]astemizole.
Series [14] in a line: Ratio of drug level in brain to plasma in CD1 mouse at 1 mg/kg, iv administered as single dose measured after 30 mins by LC/ESI-MS/MS analysis. The format is ADME, organism-based. As to conditions: brain and plasma, read-out: BPR.
Series [15] in a line: Ratio of drug level in brain to plasma in CD1 mouse at 12.92 mg/kg, ip administered as single dose measured after 60 mins by LC/ESI-MS/MS analysis. It counts as ADME, organism-based. As to conditions: brain and plasma, read-out: BPR.
Series [16] in a line: Ratio of drug level in brain to plasma in CD1 mouse at 12.92 mg/kg, ig administered as single dose measured after 5 mins by LC/ESI-MS/MS analysis. As to conditions: brain and plasma, po, read-out: BPR. The format is ADME, organism-based.
Series [17] in a line: Ratio of drug level in brain to plasma in CD1 mouse at 12.92 mg/kg, ip administered as single dose measured after 30 mins by LC/ESI-MS/MS analysis. As to conditions: brain and plasma, read-out: BPR. It counts as ADME, organism-based.
A short description of series [18]: Ratio of drug level in brain to plasma in CD1 mouse at 1 mg/kg, iv administered as single dose measured after 240 mins by LC/ESI-MS/MS analysis. The format is ADME, organism-based. Particulars: brain and plasma, read-out: BPR.

Sequence of hERG (KCNH2) (Q12809 whole entry): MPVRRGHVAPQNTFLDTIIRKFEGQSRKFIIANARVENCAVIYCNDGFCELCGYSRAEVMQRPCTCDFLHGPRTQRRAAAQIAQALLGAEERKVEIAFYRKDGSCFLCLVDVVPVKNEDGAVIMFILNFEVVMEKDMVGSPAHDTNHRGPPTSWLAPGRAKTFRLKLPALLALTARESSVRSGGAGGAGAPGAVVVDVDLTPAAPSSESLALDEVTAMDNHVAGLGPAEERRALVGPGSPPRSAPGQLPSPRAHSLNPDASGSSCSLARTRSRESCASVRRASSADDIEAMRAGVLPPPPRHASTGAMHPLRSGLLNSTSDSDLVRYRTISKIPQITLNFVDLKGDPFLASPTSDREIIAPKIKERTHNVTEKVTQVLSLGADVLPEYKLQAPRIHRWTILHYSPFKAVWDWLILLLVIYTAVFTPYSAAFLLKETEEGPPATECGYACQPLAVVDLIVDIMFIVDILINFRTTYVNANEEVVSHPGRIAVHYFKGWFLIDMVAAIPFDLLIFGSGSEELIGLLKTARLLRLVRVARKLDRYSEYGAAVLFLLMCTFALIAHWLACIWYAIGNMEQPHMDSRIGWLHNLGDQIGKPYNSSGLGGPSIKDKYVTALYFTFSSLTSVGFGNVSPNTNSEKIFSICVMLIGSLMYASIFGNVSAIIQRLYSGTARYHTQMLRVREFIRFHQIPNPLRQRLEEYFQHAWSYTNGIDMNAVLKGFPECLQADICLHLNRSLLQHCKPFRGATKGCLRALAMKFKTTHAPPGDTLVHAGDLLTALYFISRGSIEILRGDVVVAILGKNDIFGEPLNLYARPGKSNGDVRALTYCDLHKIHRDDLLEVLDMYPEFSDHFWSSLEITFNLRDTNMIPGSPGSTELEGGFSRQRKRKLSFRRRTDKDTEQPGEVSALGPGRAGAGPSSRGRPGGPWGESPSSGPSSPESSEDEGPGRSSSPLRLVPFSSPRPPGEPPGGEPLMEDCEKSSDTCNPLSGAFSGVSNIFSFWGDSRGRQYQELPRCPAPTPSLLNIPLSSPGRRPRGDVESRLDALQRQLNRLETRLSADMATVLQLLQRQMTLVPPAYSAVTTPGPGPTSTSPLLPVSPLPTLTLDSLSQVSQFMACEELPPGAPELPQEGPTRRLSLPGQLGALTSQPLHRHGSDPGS
Sequence of Neuropeptide Y receptor type 2 (Homo sapiens) (P49146 whole entry): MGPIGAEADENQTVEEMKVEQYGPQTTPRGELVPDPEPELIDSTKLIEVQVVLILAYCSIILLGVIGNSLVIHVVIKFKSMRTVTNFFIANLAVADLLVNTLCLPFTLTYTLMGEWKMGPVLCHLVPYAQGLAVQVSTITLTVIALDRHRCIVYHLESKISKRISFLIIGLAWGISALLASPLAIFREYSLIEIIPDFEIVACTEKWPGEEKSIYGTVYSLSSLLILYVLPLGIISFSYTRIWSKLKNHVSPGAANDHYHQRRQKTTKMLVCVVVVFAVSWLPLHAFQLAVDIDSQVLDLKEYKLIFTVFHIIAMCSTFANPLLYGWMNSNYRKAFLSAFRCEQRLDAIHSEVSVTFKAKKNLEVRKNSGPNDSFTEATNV

As to `Cc1cccc(C)c1OCCOCCN[C@H](C)CO`, in series [1], the outcome was inactive. Moreover, the inhibition in [2] was -5.1%.

Turning to `Cc1cccc(C)c1OCCOCCN[C@@H](C)CO`, in series [3], the outcome was Active. In addition, the outcome in series [4] and in [5] was inactive.

In the case of `Cc1cccc(C)c1OCCOCCN[C@H](C)CO.Cl`, the Tmax in [6] was determined as 5 min. Moreover, the mean residence time (MRT) in [7] was 55.6 min. Also, the “inhibition (INH)” value in series [8] is listed as 41%. Moreover, the Activity entry in series [9] is given as “Toxic”; in series [12], “Non-toxic”. The ED50 in series [10] is greater than 45 mg/kg. Moreover, the Kp at 4 h was determined as 1.94 in [11] and 2.98 in series [18]. Also, the inhibition at 100 µM in series [13] was 3.6%. Further, the Kp at 0.5 h was 5.41 in [14] and 4.25 in [17]. The Kp at 1 h in series [15] was 1.91. In addition, in [16], the Kp at 5 min was determined as 1.73.
